PMC6453127 (Biochimica et biophysica acta. General subjects, 2017)
pIC50: −log10 of the molar value. Entries after “also recorded” stand apart in the source; their conditions may differ.

How the values were obtained:
Hsp90β [1] = target: T1, Hsp90β (Homo sapiens, UniProt P08238); test: Competitive displacement of FITC-GA; assay type: binding; settings: competitor 3 nM to 3 μM; 60 nM Hsp90β, 5 nM FITC-GA
Hsp70 = Hsp70 (Homo sapiens, UniProt P0DMV8); test: Transcreener ADP Hsp70 ATPase assay; assay type: biochemical; settings: 0.5 μM Hsp70; up to 200 μM
Sequence of Hsp70 (P0DMV8 whole entry): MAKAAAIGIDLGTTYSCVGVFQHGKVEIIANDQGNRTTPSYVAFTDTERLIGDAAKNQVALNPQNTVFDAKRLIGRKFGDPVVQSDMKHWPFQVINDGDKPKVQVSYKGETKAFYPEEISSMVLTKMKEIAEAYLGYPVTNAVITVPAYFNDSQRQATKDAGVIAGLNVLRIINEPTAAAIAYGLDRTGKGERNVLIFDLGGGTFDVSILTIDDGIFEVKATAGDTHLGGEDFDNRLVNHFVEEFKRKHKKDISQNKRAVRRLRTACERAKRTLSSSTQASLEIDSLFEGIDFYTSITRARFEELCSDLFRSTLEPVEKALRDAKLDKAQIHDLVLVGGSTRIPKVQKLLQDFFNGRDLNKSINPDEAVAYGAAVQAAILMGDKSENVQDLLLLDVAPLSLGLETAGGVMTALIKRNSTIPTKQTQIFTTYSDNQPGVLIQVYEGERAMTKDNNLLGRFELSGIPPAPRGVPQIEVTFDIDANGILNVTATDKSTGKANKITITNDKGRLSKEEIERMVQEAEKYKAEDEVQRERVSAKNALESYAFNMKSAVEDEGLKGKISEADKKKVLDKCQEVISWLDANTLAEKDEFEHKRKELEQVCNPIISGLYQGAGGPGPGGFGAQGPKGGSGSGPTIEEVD
In short: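 Stopped with EDTA stop-and-detect buffer containing ADP² antibody-IRDye QC-1 and 8 nM ADP Alexa594 tracer, 1 h at RT. Endpoint fluorescence intensity read. Three experiments, four-parameter logistic fit.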

His6-Hsp90β CTD = His6-Hsp90β CTD (Homo sapiens, UniProt P08238); test: BS3 crosslinking dimerization/oligomerization assay, His6-Hsp90β CTD; assay type: biochemical; settings: for oligomerization state of His6-Hsp90β CTD (crosslinking): 2 μM protein, BS3 crosslinker
Sequence of His6-Hsp90β CTD (P08238 530-724): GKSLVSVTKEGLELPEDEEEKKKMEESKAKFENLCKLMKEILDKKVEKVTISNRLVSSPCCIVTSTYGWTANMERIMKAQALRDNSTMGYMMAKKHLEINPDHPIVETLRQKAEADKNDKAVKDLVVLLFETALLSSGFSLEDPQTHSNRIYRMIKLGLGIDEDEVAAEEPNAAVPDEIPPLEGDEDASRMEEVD

Hsp90β [2] = target: T1, Hsp90β; test: Transcreener ADP Hsp90 ATPase assay; assay type: biochemical
GST-Hsp90α CTD [3] = target: T2, GST-Hsp90α CTD (Homo sapiens, UniProt P07900); test: ADH aggregation; assay type: biochemical; settings: for inhibition of Hsp90 CTD chaperone (anti-aggregation) activity, ADH aggregation assay: 40 μM compound, 500 nM Hsp90 CTD, 55 °C, end point 90 min
In short: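 Reaction: 6.2 μM equine ADH, with or without 500 nM GST-Hsp90α CTD and compound. Aggregation induced at 55 °C, read as absorbance at 360 nm every minute for 90 min. The 90-min endpoint was used, with the mean of ADH alone set to 100%. Three independent experiments.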

full-length Hsp90α = full-length Hsp90α (Homo sapiens, UniProt P07900); test: BS3 crosslinking assay, full length Hsp90α; assay type: biochemical; settings: 2 μM protein; BS3 crosslinker
In short: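 Full-length Hsp90α used at 2 μM in 50 mM NaPO₄ and 150 mM NaCl, preincubated with compound for 1 h at room temperature. BS3 crosslinker added at 66–200 μM final for 1 h at RT, then quenched with 50 mM Tris-HCl pH 7.5 for 15 min. Analysed by 10% SDS-PAGE and western blot.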

GST-Hsp90α CTD [4] = target: T2, GST-Hsp90α CTD; test: BS3 crosslinking assay, GST-Hsp90α CTD; assay type: biochemical; settings: 2 μM protein; NSC145366 10 μM to 100 μM
GST-Hsp90α NTD = GST-Hsp90α NTD (Homo sapiens, UniProt P07900); test: BS3 crosslinking assay, GST-Hsp90α NTD; assay type: biochemical; settings: 2 μM protein
In short: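 2 μM protein buffer-exchanged into 50 mM NaPO₄ and 150 mM NaCl, then preincubated with compound for 1 h at room temperature. BS3 added at 66–200 μM final for 1 h at RT, then quenched with 50 mM Tris-HCl pH 7.5 for 15 min. Boiled in SDS dye, run on 10% SDS-PAGE, western-blotted and probed with anti-GST antibody.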

GST-Hsp90α CTD [5] = target: T2, GST-Hsp90α CTD; test: ATP-agarose pulldown, Hsp90 CTD; assay type: binding; settings: 200 μM compound, 6 μM CTD
LNCaP cells = test: Western blot of Hsp90 clients and heat shock proteins in LNCaP cells; assay type: cell-based; settings: 48 h
In short: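 ATCC LNCaP cells kept in ATCC-recommended medium, authenticated and used within 20 passages. Cells treated for 48 h, trypsinised, PBS-washed and lysed in RIPA with protease inhibitors, 1 mM PMSF, 0.1% Triton X-100 and 1 mM DTT. Protein measured by Bradford before western blot. Band intensities of treated samples expressed as percentage of vehicle.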

GST-Hsp90α CTD (626–732) = GST-Hsp90α CTD (626–732) (Homo sapiens, UniProt P07900); test: DARTs assay with GST-Hsp90α CTD; assay type: binding; settings: 200 μM compound

T1 sequence (P08238 whole entry): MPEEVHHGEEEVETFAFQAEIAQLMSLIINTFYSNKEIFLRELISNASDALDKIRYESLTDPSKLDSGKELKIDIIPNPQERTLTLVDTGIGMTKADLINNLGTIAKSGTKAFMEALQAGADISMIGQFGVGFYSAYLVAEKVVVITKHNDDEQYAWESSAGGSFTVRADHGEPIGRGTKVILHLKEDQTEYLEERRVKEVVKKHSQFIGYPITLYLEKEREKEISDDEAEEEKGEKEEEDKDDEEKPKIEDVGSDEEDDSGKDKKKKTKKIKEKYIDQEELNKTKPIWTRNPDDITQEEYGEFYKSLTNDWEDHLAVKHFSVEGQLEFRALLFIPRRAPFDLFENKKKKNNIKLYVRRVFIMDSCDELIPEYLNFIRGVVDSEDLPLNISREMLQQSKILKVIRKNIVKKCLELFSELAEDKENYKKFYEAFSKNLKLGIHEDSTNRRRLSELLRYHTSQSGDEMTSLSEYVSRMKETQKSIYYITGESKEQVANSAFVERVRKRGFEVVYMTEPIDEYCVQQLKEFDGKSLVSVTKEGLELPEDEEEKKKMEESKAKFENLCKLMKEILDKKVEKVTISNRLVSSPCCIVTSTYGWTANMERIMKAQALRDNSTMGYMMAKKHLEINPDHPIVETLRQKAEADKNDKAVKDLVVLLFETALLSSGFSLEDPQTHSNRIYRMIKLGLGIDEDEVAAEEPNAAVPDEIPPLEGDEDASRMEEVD

## CCNC(=O)c1noc(-c2cc(C(C)C)c(O)cc2O)c1-c1ccc(CN2CCOCC2)cc1 [AUY922]
Hsp90β [1]
  competition with FITC-GA binding to Hsp90β: compete with fluorescently labeled GA

## C=CCNC1=C2C[C@@H](C)C[C@H](OC)[C@H](O)[C@@H](C)/C=C(\C)[C@H](OC(N)=O)[C@@H](OC)/C=C\C=C(/C)C(=O)NC(=CC1=O)C2=O [Analog 17-AAG, reference compound]
Hsp70
  inhibition of Hsp70 ATPase function: no effect on Hsp70 ATPase function

## CC(C)(c1ccc(OCC(O)CN2CCOCC2)cc1)c1ccc(OCC(O)CN2CCOCC2)cc1 (stereo not shown) [Analog A1, 3,3’-((propane-2,2-diylbis(4,1-phenylene))bis(oxy))bis(1-mor-pholinopropan-2-ol)]
His6-Hsp90β CTD
  oligomerization state of His6-Hsp90β CTD (crosslinking): CTD monomer band was eliminated

## CN1CCN(CC(O)COc2ccc(C(C)(C)c3ccc(OCC(O)CN4CCN(C)CC4)cc3)cc2)CC1 (stereo not shown) [Analog A2, 3,3’-((propane-2,2-diylbis(4,1-phenylene))bis(oxy))bis(1-(4-methylpiperazin-1-yl)propan-2-ol)]
His6-Hsp90β CTD
  oligomerization state of His6-Hsp90β CTD (crosslinking): CTD monomer band was eliminated
Hsp90β [2]
  pIC50: ~3.66

## CC(C)(c1ccc(OCC(O)CNCc2ccco2)cc1)c1ccc(OCC(O)CNCc2ccco2)cc1 (stereo not shown) [Analog A3, 3,3’-((propane-2,2-diylbis(4,1-phenylene))bis(oxy))bis(1-((fur-an-2-ylmethyl)amino)propan-2-ol)]
His6-Hsp90β CTD
  oligomerization state of His6-Hsp90β CTD (crosslinking): oligomer formation was completely inhibited
His6-Hsp90β CTD; His6-Hsp90β CTD, 200 μM BS3 (Fig. S10)
  disruption of CTD dimer formation compared with Cm A1: disrupt dimer formation more efficiently than Cm A1

## CC(C)CNCC(O)COc1ccc(C(C)(C)c2ccc(OCC(O)CNCC(C)C)cc2)cc1 (stereo not shown) [Analog A8, 3,3’-((propane-2,2-diylbis(4,1-phenylene))bis(oxy))bis(1-(iso-butylamino)propan-2-ol)]
His6-Hsp90β CTD
  oligomerization state of His6-Hsp90β CTD (crosslinking): CTD monomer band was eliminated
Hsp90β [2]
  pIC50: ~3.58

## CC(C)(c1ccc(OCC2CO2)cc1)c1ccc(OCC2CO2)cc1 (stereo not shown) [BADGE, bisphenol A diglycidyl ether]
GST-Hsp90α CTD [3]
  inhibition of Hsp90 CTD chaperone (anti-aggregation) activity, ADH aggregation assay: slight inhibition

## CC(C)(c1ccc(O)cc1)c1ccc(O)cc1 [BPA, Bisphenol A]
GST-Hsp90α CTD [3]
  inhibition of Hsp90 CTD chaperone (anti-aggregation) activity, ADH aggregation assay: did not exhibit inhibition; also recorded: Minimal inhibition
Hsp90β [2]; 0.5 μM Hsp90β, 250 μM ATP, 37 °C 30 min
  IC50, Hsp90β ATPase function: does not have a measurable IC50

## CO[C@H]1[C@H](OC(=O)c2ccc(C)[nH]2)[C@H](O)[C@@H](Oc2ccc3c(O)c(NC(=O)c4c[nH]c(C(=O)Nc5c(O)c6ccc(O[C@H]7OC(C)(C)[C@@H](OC)[C@H](OC(=O)c8ccc(C)[nH]8)[C@@H]7O)c(C)c6oc5=O)c4C)c(=O)oc3c2C)OC1(C)C [Cm A1, coumermycin A1, reference compound]
GST-Hsp90α CTD [3]; 50 μM, positive control
  increase in ADH aggregation: ~ 40%
His6-Hsp90β CTD
  oligomerization state of His6-Hsp90β CTD (crosslinking): increases the level of monomeric Hsp90 CTD
full-length Hsp90α
  oligomerization state of full-length Hsp90α (crosslinking): slightly increases the monomer level of full-length Hsp90α
GST-Hsp90α CTD [4]
  oligomerization state of GST-Hsp90α CTD (crosslinking): increases the level of CTD monomers
GST-Hsp90α NTD
  oligomerization of GST-Hsp90α NTD (crosslinking): appears to decrease oligomerization of the NTD
GST-Hsp90α CTD [5]
  inhibition of CTD binding to ATP-agarose: inhibits CTD binding to ATP

## COC1=C2C[C@@H](C)C[C@H](OC)[C@H](O)[C@@H](C)/C=C(\C)[C@H](OC(N)=O)[C@@H](OC)/C=C\C=C(/C)C(=O)NC(=CC1=O)C2=O [GA, geldanamycin, reference compound]
Hsp90β [1]
  competition with FITC-GA binding to Hsp90β: compete with fluorescently labeled GA
LNCaP cells
  induction of classical heat shock response (Hsp70, Hsp27, Hsp40): did induce the classical heat shock response
LNCaP cells; GA control
  BRCA1 expression level compared to DMSO: 9%

## CO[C@@H]1[C@@H](O)[C@@H](O)[C@H](Oc2ccc3cc(NC(C)=O)c(=O)oc3c2C)OC1(C)C [KU-32, reference compound]
GST-Hsp90α CTD (626–732)
  protection of Hsp90 CTD from pronase degradation (DARTs): protects the Hsp90 CTD from pronase degradation at levels comparable
